Source: PubChem (several laboratories)
PKD1 kinase inh: inhibitors of human PKD1 kinase | inhibition, % (concentration not given with the values) | PKD1 kinase fluorescence polarization assay | actives 0.056% (n = 200,000) | AID 797 | Q15139
Target sequence (Q15139 whole entry, looked up): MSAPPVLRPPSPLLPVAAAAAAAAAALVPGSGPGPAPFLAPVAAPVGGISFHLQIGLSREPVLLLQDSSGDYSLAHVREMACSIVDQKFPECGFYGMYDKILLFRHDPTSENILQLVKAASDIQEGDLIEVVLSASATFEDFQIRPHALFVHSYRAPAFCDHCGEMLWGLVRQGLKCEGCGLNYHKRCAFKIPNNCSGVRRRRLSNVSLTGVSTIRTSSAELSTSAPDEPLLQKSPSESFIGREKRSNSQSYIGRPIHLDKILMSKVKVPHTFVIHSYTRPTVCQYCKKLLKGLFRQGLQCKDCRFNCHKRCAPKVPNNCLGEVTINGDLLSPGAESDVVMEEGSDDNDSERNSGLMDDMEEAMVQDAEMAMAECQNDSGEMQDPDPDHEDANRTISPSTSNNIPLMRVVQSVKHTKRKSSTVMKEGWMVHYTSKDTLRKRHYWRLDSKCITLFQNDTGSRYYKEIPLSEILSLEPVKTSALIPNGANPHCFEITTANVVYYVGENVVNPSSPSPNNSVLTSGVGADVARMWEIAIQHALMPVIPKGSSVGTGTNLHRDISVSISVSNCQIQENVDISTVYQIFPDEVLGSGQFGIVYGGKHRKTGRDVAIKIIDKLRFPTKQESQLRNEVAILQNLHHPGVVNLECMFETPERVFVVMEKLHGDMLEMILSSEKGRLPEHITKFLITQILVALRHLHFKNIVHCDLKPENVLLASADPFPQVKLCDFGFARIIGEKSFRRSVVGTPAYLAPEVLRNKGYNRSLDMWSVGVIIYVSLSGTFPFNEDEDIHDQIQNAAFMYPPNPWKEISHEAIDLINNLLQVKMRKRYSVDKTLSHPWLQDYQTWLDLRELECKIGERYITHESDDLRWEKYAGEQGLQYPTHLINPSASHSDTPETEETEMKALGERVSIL
Rad51 HR inh: blocks human Rad51 in homologous recombination. hRad51 DNA strand exchange, fluorescence dequenching. inhibition, % at 10 µM. actives 0.085% (n = 200,000);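 active = inhibition above 40% at the single screening dose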
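Material: human Rad51–ssDNA filaments; Probe or stimulus: labelled 47-mer dsDNA for strand exchange; Doses: single 10 µM dose; Incubation: 37 °C 15-min filament assembly, 30-min compound preincubation, 15-min exchange; Technique: FRET fluorescence dequenching, excitation 485 nm, emission 520 nm; Measure: Fluorescence-based percent inhibition, control- and blank-normalised; Benchmarks: plate control and blank wells.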
Wee1 stabilizer: inhibitors of human Wee1 degradation; P30291; HeLa Luc-Wee1K328M stability, luciferase luminescence; 100% = proteasome inhibitor MG132 effect; reporter increase, % at 5 µM; actives 1.2% (n = 220,000); AID 1321;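 active = activation above the mean of all tested compounds plus 3 SD, set per screening run, cut at about 8.8% in these data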;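 note: cells exposed to compound for 20 h before luminescence read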
Arbovirus inh: antivirals against arbovirus infection; inhibition, % at 10 µM; arbovirus infection cell-based antiviral screen; actives 0.37% (n = 200,000); in the data active = inhibition above about 30%
L major viab: inhibitors of Leishmania major promastigote growth | Leishmania major promastigotes, resazurin fluorescence viability | inhibition, % at 10 µM | actives 9% (n = 200,000) | AID 1063;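 note: promastigotes grown with compound for 44 hours at 28 °C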
CHOP inh: inhibitors of CHOP induction in ER stress response; CHO-K1 CHOP-promoter luciferase, tunicamycin-induced, 15-18 h; inhibition, % at 10 µM; actives 3.8% (n = 220,000); AID 2732;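 active = compounds that reduced the stress-induced luciferase reporter signal by more than about 70% of percent inhibition, limit read from the data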
A number is an active result. Compounds with a hit are over-represented: about 12% of the library has one in this group of screens. Cut-off read from the data, not from the text of the source, unless noted: active = inhibition above about 50%; inactive = the rest.

Cc1nc2ccccc2c(=O)n1NC(=O)c1cccc([N+](=O)[O-])c1 was read as PKD1 kinase inh inactive, Wee1 stabilizer inactive, Arbovirus inh inactive, L major viab inactive and CHOP inh inactive.
`COc1ccc(C(=O)N2CCC(C(=O)Nc3ccc4c(c3)OCO4)CC2)cc1` gave PKD1 kinase inh inactive, Rad51 HR inh inactive, Wee1 stabilizer inactive, Arbovirus inh inactive, L major viab 52 and CHOP inh inactive.
For O=C(c1ccc(Cn2c(=S)[nH]c3ccccc3c2=O)cc1)N1CCN(c2ccccn2)CC1 the results were PKD1 kinase inh inactive, Rad51 HR inh inactive, Wee1 stabilizer inactive, Arbovirus inh inactive, L major viab 100 and CHOP inh inactive.
O=C(C1CCCN(S(=O)(=O)c2cccs2)C1)N1CCc2ccccc2C1 (stereo unspecified) was read as PKD1 kinase inh inactive, Rad51 HR inh inactive, Wee1 stabilizer inactive, Arbovirus inh inactive, L major viab inactive and CHOP inh inactive.
Cc1oc(-c2cc(F)ccc2F)nc1CN(C)Cc1ccc2nccnc2c1 was read as PKD1 kinase inh inactive, Rad51 HR inh inactive, Wee1 stabilizer inactive, Arbovirus inh inactive, L major viab 75.3 and CHOP inh inactive.
For COc1nc(OC)nc(N2CCCCCC2)n1 the results were PKD1 kinase inh inactive, Rad51 HR inh inactive, Wee1 stabilizer inactive, Arbovirus inh inactive, L major viab inactive and CHOP inh inactive.
`Cc1ccc(N(Cc2cc3cc(C)ccc3[nH]c2=O)S(=O)(=O)c2ccccc2)cc1` gave PKD1 kinase inh inactive, Rad51 HR inh inactive, Wee1 stabilizer inactive, Arbovirus inh inactive, L major viab inactive and CHOP inh inactive.
`COc1cc(C2C(C#N)=C(N)Oc3c2ccc2ccccc32)ccc1OCC(=O)Nc1cccc(C)c1` (stereo unspecified) gave PKD1 kinase inh inactive, Wee1 stabilizer inactive, Arbovirus inh inactive, L major viab 75.7 and CHOP inh inactive.
`COc1cc(-c2nnc(NC(=O)c3ccc(S(=O)(=O)N4CCOCC4)cc3)o2)cc(OC)c1OC` gave PKD1 kinase inh inactive, Rad51 HR inh inactive, Wee1 stabilizer inactive, Arbovirus inh inactive, L major viab inactive and CHOP inh inactive.
`COC(=O)c1ccccc1NC(=S)N(Cc1ccc2c(c1)OCO2)Cc1cc2ccc(OC)cc2[nH]c1=O` gave PKD1 kinase inh inactive, Wee1 stabilizer inactive, Arbovirus inh inactive, L major viab 58 and CHOP inh inactive.
For CC(=O)NC(=S)Nc1ccccc1F the results were PKD1 kinase inh inactive, Rad51 HR inh inactive, Wee1 stabilizer inactive, Arbovirus inh inactive, L major viab inactive and CHOP inh inactive.
For O=C1CSC(c2ccccc2Cl)N1 (stereo unspecified) the results were PKD1 kinase inh inactive, Rad51 HR inh inactive, Wee1 stabilizer inactive, Arbovirus inh inactive, L major viab inactive and CHOP inh inactive.
CC/C(C)=N/Nc1cccc([N+](=O)[O-])c1 was read as PKD1 kinase inh inactive, Rad51 HR inh inactive, Wee1 stabilizer inactive, Arbovirus inh inactive, L major viab 96 and CHOP inh inactive.
Screening O=C(NCC1CCCN(Cc2ccc3nonc3c2)C1)c1cccc(C(F)(F)F)c1 (stereo unspecified) returned PKD1 kinase inh inactive, Rad51 HR inh inactive, Wee1 stabilizer inactive, Arbovirus inh inactive, L major viab 87 and CHOP inh inactive.
COc1ccc(Cl)cc1N(C(=O)Nc1cccc(Cl)c1)C1=NCC(C)S1 (stereo unspecified) was read as PKD1 kinase inh inactive, Wee1 stabilizer inactive, Arbovirus inh inactive, L major viab inactive and CHOP inh inactive.
C/C(CC(=O)Nc1ccc(Cl)cn1)=N\NC(=O)Cc1cccs1 was read as Wee1 stabilizer inactive and CHOP inh inactive.
For CC/C(=N/Nc1ccc(Cl)cc1)c1cnnc(SC)n1 the results were PKD1 kinase inh inactive, Rad51 HR inh inactive, Wee1 stabilizer inactive, Arbovirus inh inactive, L major viab 54 and CHOP inh inactive.
`CCCC(=O)c1c(NCCO)cc(C)oc1=O` gave PKD1 kinase inh inactive, Rad51 HR inh inactive, Wee1 stabilizer 8.9, Arbovirus inh inactive, L major viab inactive and CHOP inh inactive.
For O=c1c2c3c(sc2nc2n1CCCCC2)CCC3 the results were PKD1 kinase inh inactive, Rad51 HR inh inactive, Wee1 stabilizer inactive, Arbovirus inh inactive, L major viab 55 and CHOP inh inactive.
Screening COc1ccc(OCC(O)CN2CCN(Cc3ccc4c(c3)OCO4)CC2)cc1 (stereo unspecified) returned PKD1 kinase inh inactive, Rad51 HR inh inactive, Wee1 stabilizer inactive, Arbovirus inh inactive, L major viab 99 and CHOP inh inactive.
Screening Clc1ccc(CSc2ccc(-c3ccccn3)nn2)cc1 returned PKD1 kinase inh inactive, Rad51 HR inh inactive, Wee1 stabilizer inactive, Arbovirus inh inactive, L major viab inactive and CHOP inh inactive.
Screening N#Cc1ccc(NC(=O)COC(=O)CSc2nnc(-c3ccc(Cl)cc3)o2)cc1 returned PKD1 kinase inh inactive, Rad51 HR inh inactive, Wee1 stabilizer inactive, Arbovirus inh inactive, L major viab inactive and CHOP inh inactive.
For CN(C)c1nc(NC(C)(C)C)nc(NC(C)(C)C)n1 the results were PKD1 kinase inh inactive, Rad51 HR inh inactive, Wee1 stabilizer inactive, Arbovirus inh inactive, L major viab 60 and CHOP inh inactive.
Cc1ccc(-c2csc(NC(=O)CCNC(=O)c3ccc(Cl)cc3)n2)cc1 was read as PKD1 kinase inh inactive, Wee1 stabilizer inactive, Arbovirus inh inactive, L major viab inactive and CHOP inh inactive.
Screening CC1Cc2ccccc2N1c1ncnc2c1nnn2Cc1ccccc1 (stereo unspecified) returned PKD1 kinase inh inactive, Rad51 HR inh inactive, Wee1 stabilizer inactive, Arbovirus inh inactive, L major viab inactive and CHOP inh 73.0.
Screening CCCC(=O)Nc1nc(C)c(-c2csc(Nc3ccc(Cl)cc3)n2)s1 returned PKD1 kinase inh inactive, Rad51 HR inh inactive, Wee1 stabilizer inactive, Arbovirus inh inactive, L major viab inactive and CHOP inh inactive.
NNC(=O)c1ccc(NS(=O)(=O)c2ccc(Br)cc2)cc1 was read as Rad51 HR inh inactive, Wee1 stabilizer inactive and CHOP inh inactive.
`CC1CCCCN1C(=O)N[C@@H](Cc1ccccc1)C(=O)O` (stereo partly specified) gave PKD1 kinase inh inactive, Rad51 HR inh inactive, Wee1 stabilizer inactive, Arbovirus inh inactive, L major viab 51 and CHOP inh inactive.
Screening CCCCC(C(=O)OCC)C(N)Cc1ccc(F)cc1 (stereo unspecified) returned PKD1 kinase inh inactive, Rad51 HR inh inactive, Wee1 stabilizer inactive, Arbovirus inh inactive, L major viab inactive and CHOP inh inactive.
For CN1CCN(c2ccccc2NC(=O)c2cc3ccccc3o2)CC1 the results were PKD1 kinase inh inactive, Rad51 HR inh inactive, Wee1 stabilizer inactive, Arbovirus inh inactive, L major viab 67.7 and CHOP inh inactive.
`COc1ccc(Cc2nnc(NC(=O)c3cccc(C)c3)s2)cc1` gave PKD1 kinase inh inactive, Rad51 HR inh inactive, Wee1 stabilizer inactive, Arbovirus inh inactive, L major viab inactive and CHOP inh inactive.
For Cc1ccccc1N1C(=O)N(c2cccc(C(F)(F)F)c2)C2CS(=O)(=O)CC21 (stereo unspecified) the results were PKD1 kinase inh inactive, Rad51 HR inh inactive, Wee1 stabilizer inactive, Arbovirus inh inactive, L major viab inactive and CHOP inh inactive.
